Data as given in article PMC4714695 (Cancer Science, 2015).
Like-named read-outs stand apart in the source and are kept apart here.

What was measured:
[1] = Plasma pharmacokinetics; assay type: in vivo, human
[2] = system: Japanese patients with acute myeloid leukemia; assay: Best response and remission duration; assay type: in vivo, human
In short: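 Same patients and dosing: 2-h IV infusion on days 1 and 15 of 28-day cycles, at 350, 400 or 450 mg. Best response (CR, CRi, PR) and remission duration judged by International Working Group and European Leukemia Net criteria. Assessed in peripheral blood and bone marrow, with imaging added for extramedullary disease. Efficacy cut-off 12 March 2015.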

[3] = system: White patients with relapsed or refractory AML; settings: cited from earlier work
[4] = system: PLK2; settings: compared with PLK1; cited from earlier work
[5] = system: PLK3; settings: compared with PLK1; cited from earlier work
[6] = system: more than 50 unrelated kinases; settings: more than 50 kinases tested; cited from earlier work
[7] = human, plasma, intravenous, 350 mg
[8] = human, plasma, intravenous, 400 mg
[9] = human, plasma, intravenous, 450 mg

CC[C@@H]1C(=O)N(C)c2cnc(Nc3ccc(C(=O)N[C@H]4CC[C@H](N5CCN(CC6CC6)CC5)CC4)cc3OC)nc2N1C(C)C [Volasertib]
Mean plasma concentration relative to maximum plasma concentration ([1]; 24 h after administration): < 10%
Dose dependence of exposure ([1]; dose range 350–450 mg): increased dose‐proportionally
Vd ([1]; human, plasma, intravenous): 3540 to 4720 L
clearance ([1]; human, plasma, intravenous): 606 to 669 mL/min
half-life ([1]; human, plasma, intravenous): 108 to 130 h
AUC(0-inf) [1, 7]: 8720 ng·h/mL
AUC(0-t) [1, 7]: 7810 ng·h/mL
Cmax [1, 7]: 756 ng/mL
Tmax [1, 7]: 1.97 h
clearance [1, 7]: 669 mL/min
half-life [1, 7]: 117 h
AUC(0-inf) [1, 8]: 10400 ng·h/mL
AUC(0-t) [1, 8]: 9340 ng·h/mL
Cmax [1, 8]: 762 ng/mL
Tmax [1, 8]: 1.05 h
clearance [1, 8]: 643 mL/min
half-life [1, 8]: 130 h
AUC(0-inf) [1, 9]: 12400 ng·h/mL
AUC(0-t) [1, 9]: 11400 ng·h/mL
Cmax [1, 9]: 1060 ng/mL
Tmax [1, 9]: 1.53 h
clearance [1, 9]: 606 mL/min
half-life [1, 9]: 108 h
AUC0–∞,norm (dose normalized), gMean (gCV%) ([1]; plasma, after first infusion of volasertib 350 mg (n = 7)): 24.9 (27.8) ng·h/mL/mg
AUC0–∞,norm (dose normalized), gMean (gCV%) ([1]; plasma, after first infusion of volasertib 400 mg (n = 4)): 25.9 (54.7) ng·h/mL/mg
AUC0–∞,norm (dose normalized), gMean (gCV%) ([1]; plasma, after first infusion of volasertib 450 mg (n = 8)): 27.5 (22.8) ng·h/mL/mg
Best overall response CR, patients ([2]; 350 mg (n = 7)): 1 n
Best overall response PD, patients ([2]; 350 mg (n = 7)): 3 n
Best overall response SD, patients ([2]; 350 mg (n = 7)): 3 n
Patients with CR/CRi ([2]; 350 mg (n = 7)): 1 n
Best overall response CR, patients ([2]; 350 mg (n = 7), listed as volasertib): One of seven patients
Remission duration, median (range) ([2]; 350 mg, 1 patient with CR/CRi): 358 days
Best overall response CRi, patients ([2]; 400 mg (n = 4)): 2 n
Best overall response SD, patients ([2]; 400 mg (n = 4)): 2 n
Patients with CR/CRi ([2]; 400 mg (n = 4)): 2 n
Best overall response CRi, patients ([2]; 400 mg (n = 4), listed as volasertib): two of four patients
Remission duration, median (range) ([2]; 400 mg, 2 patients with CR/CRi): 72 (70–74) days
Best overall response CR, patients ([2]; 450 mg (n = 8)): 2 n
Best overall response CRi, patients ([2]; 450 mg (n = 8)): 1 n
Best overall response PD, patients ([2]; 450 mg (n = 8)): 1 n
Best overall response PR, patients ([2]; 450 mg (n = 8)): 1 n
Best overall response SD, patients ([2]; 450 mg (n = 8)): 3 n
Patients with CR/CRi ([2]; 450 mg (n = 8)): 3 n
Remission duration, median (range) ([2]; 450 mg, 3 patients with CR/CRi): 96 (56–262) days
Best overall response CR, patients ([2]; Total (N = 19)): 3 n
Best overall response CR, share of patients ([2]; Total (N = 19)): 15.8%
Best overall response CRi, patients ([2]; Total (N = 19)): 3 n
Best overall response CRi, share of patients ([2]; Total (N = 19)): 15.8%
Best overall response PD, patients ([2]; Total (N = 19)): 4 n
Best overall response PD, share of patients ([2]; Total (N = 19)): 21.1%
Best overall response PR, patients ([2]; Total (N = 19)): 1 n
Best overall response PR, share of patients ([2]; Total (N = 19)): 5.3%
Best overall response SD, patients ([2]; Total (N = 19)): 8 n
Best overall response SD, share of patients ([2]; Total (N = 19)): 42.1%
Patients achieving best response of CR, CRi or PR ([2]; Total (N = 19)): 36.8%
Patients with CR/CRi ([2]; Total (N = 19)): 6 n
Remission duration, median (range) ([2]; Total, 6 patients with CR/CRi): 85 (56–358) days
Remission duration, median (range) ([2]; Total, 6 patients with CR/CRi, listed as volasertib): 85 days
Patients achieving best response of CR, CRi or PR ([2]; out of 19 treated patients): 7 patients
Duration for which CR was maintained in one patient ([2]; person, primary refractory M2 de novo AML, complex karyotype, CR after cycle 3): 358 days
DLT reported in White patients ([3]; 400 mg): mucosal inflammation
DLT reported in White patients ([3]; 450 mg): pyrexia
MTD in White patients ([3]; volasertib monotherapy, phase I): 450 mg
Inhibition of PLK2 [4]: to a lesser extent
Inhibition of PLK3 [5]: to a lesser extent
Inhibition of unrelated kinases [6]: does not inhibit
